Compounds with a hit are over-represented: about 4.5% of the library has one in this group of screens.
TAAR1 ag: human TAAR1 agonism; activation, % at 3 µM; Q96RJ0; actives 0.99% (n = 360,000); AID 624467; CHO RD-HGA16 TAAR1, Fluo-8 calcium fluorescence; vehicle wells 0%, saturating PEA agonist 100%;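 active means activation above the mean activation of all test compounds in the run plus 3 SD, cut at about 38% in these data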
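Assay system: CHO-derived RD-HGA16 cells with stable Gα16 and human TAAR1; timing: 17-24 h seeding, 75 min 37 °C dye, 30 min RT; read-out: % activation from peak over basal fluorescence ratio, DMSO-to-PEA scaled; measured by: kinetic Fluo-8 calcium fluorescence; benchmarks: low control DMSO, high control PEA (EC100); doses: 3 µM single concentration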
OX1R antag-1: human HCRTR1 antagonism; AID 434989; actives 0.43% (n = 330,000); inhibition, % at 5 µM; CHO/OX1R cells, Fluo-8 calcium fluorescence, orexin A;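 active means inhibition above its plate's threshold, mean inhibition of all tested compounds on the plate plus 3 SD, cut at about 37% in these data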;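 further: 0% = orexin A challenge wells and 100% = SB-334867-A antagonist wells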
Target sequence (O43613 whole entry, looked up): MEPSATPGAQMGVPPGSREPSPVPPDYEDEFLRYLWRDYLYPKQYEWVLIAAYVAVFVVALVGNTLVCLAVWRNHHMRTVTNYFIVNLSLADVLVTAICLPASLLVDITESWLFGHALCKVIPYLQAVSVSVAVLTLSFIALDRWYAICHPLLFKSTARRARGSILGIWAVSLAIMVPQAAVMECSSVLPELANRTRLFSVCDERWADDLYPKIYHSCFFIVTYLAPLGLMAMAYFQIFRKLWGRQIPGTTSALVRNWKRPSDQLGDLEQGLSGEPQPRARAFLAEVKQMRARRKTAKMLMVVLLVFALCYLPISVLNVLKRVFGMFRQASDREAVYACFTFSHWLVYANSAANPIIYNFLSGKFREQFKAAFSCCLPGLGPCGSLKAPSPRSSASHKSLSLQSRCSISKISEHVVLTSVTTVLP
CHO parental Ca: counter-screen for OX1R antagonists: effect in parental CHO cells. parental CHO-K1, ATP-induced calcium, Fluo-8 fluorescence. inhibition, % at 5.6 µM. actives 0.63% (n = 330,000). AID 463079;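 active means inhibition above that plate's mean sample inhibition plus 3 SD, cut at about 26% in these data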;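 further: 0% = ATP-challenged DMSO wells and 100% = DMSO wells without ATP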
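Assay system – parental CHO cells · Reagent – ATP stimulus · Detection – intracellular calcium via Fluo-8 no-wash fluorescent dye · Evaluation – percent inhibition of ATP-evoked calcium rise, normalized to controls · Controls – ATP wells versus no-ATP DMSO wells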
TAAR1 antagonist: antagonists of human TAAR1; Q96RJ0; CHO RD-HGA16 TAAR1, Fluo-8 calcium fluorescence, antagonist; inhibition, % at 3 µM; actives 1.5% (n = 360,000); AID 624466;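 active means inhibition above a per-plate cutoff, the mean inhibition of test compounds on that plate plus 3 SD, cut at about 49% in these data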;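 further: 0% = DMSO plus EC80 beta-PEA response and 100% = DMSO alone without agonist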
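System: RD-HGA16 CHO cells with stable hTAAR1 and Gα16 | Probe or stimulus: EC80 β-phenethylamine stimulus | Dosing: 3 µM, single point | Times: Dye loading 75 min at 37 °C, then 30 min room temperature | Measured by: Fluo-8 calcium-sensitive fluorescence | Read-out basis: % inhibition of agonist calcium response | Replicates: n of 1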
OX1R antag-2: OX1R (human) antagonism; inhibition, % at 6.6 µM; O43613; OX1R-expressing cells, FRET antagonist read-out; AID 485270; actives 1.8% (n = 330,000); in the data active means inhibition mostly above about 38%, no sharp cut-off; inactive means mostly below about 40%;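 further: 0% = agonist challenge alone and 100% = reference antagonist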
GPR7 antagonist: blocks human GPR7 receptor signaling | P48145 | GPR7-expressing cells, fluorescence antagonist assay | inhibition, % at 4.4 µM | actives 1.1% (n = 290,000); in the data active means inhibition above about 16%, passing the limit was not always enough;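 further: cells stimulated with the agonist NPW; 0% = agonist with vehicle and 100% = vehicle without agonist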
An asterisk follows results filed as active; · = no result shown.

SMILES	TAAR1 ag	OX1R antag-1	CHO parental Ca	TAAR1 antagonist	OX1R antag-2	GPR7 antagonist
CN(C)c1ccc(C(CNS(=O)(=O)c2ccc([N+](=O)[O-])cc2)N2CCCC2)cc1 (centres undefined)	2	-32	-15	1	71*	·
COCCCN1C(=O)C(CC(=O)NC2CC2)CC(C(=O)N(C(C)C)C(C)C)=C1C (centres undefined)	2	·	·	-10	·	·
CC(C)NS(=O)(=O)c1ccc(NC(=O)CCc2ccccc2)cc1	15	-11	-14	-21	8	-9
CCCCN(C(=O)c1cccc(-n2cnnn2)c1)c1c(N)n(CCCC)c(=O)[nH]c1=O	4	·	·	-12	·	·
Cc1ccc2nc(CSc3nnc4ccccn34)cc(=O)n2c1	2	-13	-10	13	25	17*
CC(C)CNc1ncnc2c1ncn2[C@H]1CN(CCN2CCOCC2)C[C@@H](CO)O1	4	·	·	-14	·	·
CCOC(=O)Cc1csc(NC(=O)Cn2cnc3c2c(=O)n(C)c(=O)n3C)n1	4	-4	-2	12	5	2
Cc1[nH]nc2c1C(c1ccc(Br)cc1)N(Cc1ccccc1)C2=O (centres undefined)	3	·	·	-15	·	·
Cc1cccc(-n2c3nc(=O)[nH]c(=O)c-3cc3c(C)nn(-c4ccccc4)c32)c1C	0	-8	4	-2	10	-3
O=C(NCc1nc(-c2ccc(C(F)(F)F)cc2)no1)Nc1ccc(F)cc1F	1	-8	12	-8	9	-9
C/C(=N\NC(=O)c1ccc(Br)cc1)C1C(=O)c2ccccc2C1=O	2	-1	-2	11	55*	1
CCc1nc(SCc2cc(=O)[nH]c3ccccc23)c2c(C)c(C)sc2n1	0	·	·	-26	·	·
CCOC(=O)CNC(=S)n1ncnc1N	8	-3	3	-11	26	16*
COc1ccc(-c2nc3scc(-c4ccccc4)n3n2)cc1	13	1	-23	8	67*	-15
Nc1ccc2oc(-c3cc(Br)ccc3Cl)nc2c1	·	-5	-16	·	47*	-16
Cc1ccc(OCCN2CCC2(C)C(=O)Nc2ccc3c(c2)OCCO3)cc1 (centres undefined)	5	·	·	-21	·	·
C(=C\c1ccc2nncn2c1)/c1ccccc1	3	·	·	2	·	·
COc1ccc(-n2nc(C(=O)NCC(=O)NCc3cccc(F)c3)c3ccccc3c2=O)cc1Cl	15	-22	-4	50*	10	7
O=C(CCCCCCC(=O)NCc1ccccc1)NCc1ccccc1	6	-8	-18	-9	15	-12
OCCNc1nc(-c2cccnc2)nc2ccccc12	2	-11	-3	14	6	8
C=CCN1C(=O)C2(NC(=O)c3ccccc3N2)c2ccccc21 (centres undefined)	2	12	-3	7	8	5
Cc1nnc(NC(=O)c2oc3ccccc3c2C)s1	11	-11	-10	-6	48	-22
CCc1ccc(S(=O)(=O)NCCc2csc(-c3ccccc3)n2)s1	7	45	-1	34	41*	5
N#Cc1ccc(S(=O)(=O)N2CCN(C(=O)c3cn(-c4ccccc4)nc3-c3cccnc3)CC2)cc1	3	·	·	1	·	·
CCCc1nc2ccccc2c(C(=O)OCC(=O)N2CCc3ccccc32)c1CC	0	-20	-16	52*	8	-20
SMILES	TAAR1 ag	OX1R antag-1	CHO parental Ca	TAAR1 antagonist	OX1R antag-2	GPR7 antagonist
Cc1cc(SCC(=O)N/N=C/c2ccc(O)cc2O)nc2ccccc12	4	-4	12	25	50*	-9
Cc1ccc(S(=O)(=O)N2CCOC2CNC(=O)C(=O)NCCCN2CCOCC2)cc1 (centres undefined)	1	-4	-12	-15	-9	-15
O=C(Nc1ccccc1F)C1CCCN(S(=O)(=O)c2cccc3cccnc23)C1 (centres undefined)	5	-25	-33	17	35*	7
CSc1nc(O)c(N=Nc2ccc(F)cc2F)c(=O)[nH]1	0	-12	-5	-8	45*	0
O=C(O)CC1(CC(=O)Nc2nccs2)CCCCC1	0	·	·	2	·	·
O=C(Nc1ncccn1)c1ccc([N+](=O)[O-])cc1[N+](=O)[O-]	1	-12	7	-21	73*	·
COc1ccccc1N1CCN(C(=O)c2cn(Cc3ccccc3)nc2-c2cccnc2)CC1	47*	-31	-32	19	-3	·
O=c1/c(=C/c2ccc(O)cc2)sc2n1CCCN=2	0	-2	9	-9	47	14
CC1(C)CC(NC(=O)COc2ccc([N+](=O)[O-])cc2)CC(C)(C)N1	5	-22	-11	-2	20	-6
O=C(CN1C(=O)/C(=C\c2ccco2)SC1=S)Nc1ccc(O)cc1C(=O)O	1	-7	-6	-23	16	-3
CC(=O)NCCNC(=O)c1ccc(CSc2nc3ccccc3s2)cc1	5	-4	-4	-17	13	5
N/C(=N\O)c1ccc([N+](=O)[O-])s1	5	-8	-2	1	47*	-6
O=C(COC(=O)c1cccs1)c1ccc2c(c1)OCCO2	9	16	1	5	10	-4
COC(=O)c1ccc2nc(-c3ccccc3)c(Cc3ccc(C)cc3)n2c1	-1	·	·	32	·	·
Cc1ccc(Sc2cnn(-c3ccccc3)c(=O)c2Cl)cc1	0	-19	38*	11	26	-12
CCOC(=O)C1=CCN(S(=O)(=O)c2ccc(Br)cc2)C1c1cccc(Br)c1 (centres undefined)	0	·	·	-3	·	·
Cc1ccc(NC(=O)CSc2cccc[n+]2[O-])c([N+](=O)[O-])c1	1	-1	-1	-31	69*	-6
O=C(Nc1ccccc1)Nc1ccc(Cl)c(S(=O)(=O)N2CCOCC2)c1	33	-9	8	16	14	18*
CCCC(=O)c1ccc(N2CCN(C(=O)c3ccccc3Br)CC2)c(F)c1	15	32	52*	13	41	-10
NC(Cc1ccc(C(F)(F)F)cc1)c1csc(Nc2ccc(C(=O)NCc3ccco3)cn2)n1 (centres undefined)	20	·	·	26	·	·
CC1(C)Cc2cccc(OCC(=O)OCc3nnc(-c4ccc([N+](=O)[O-])cc4)o3)c2O1	-1	-7	-2	3	50*	·
